Experimental data taken from paper PMC4398657 (Bioorganic & medicinal chemistry, 2015).
Marks after values point to notes of the source that are not given here.

Experiments:
[1] = system: transmembrane proton gradient, E. coli NCM3722; assay: LacY permease-dependent uptake and accumulation of [3H]-TMG; format: cell-based, Escherichia coli; conditions: concentrations up to 20 µM
How it was run: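 Whole E. coli cells take up [methyl-³H] β-D-thiogalactopyranoside through the LacY permease, and accumulation depends on proton motive force. The tracer stock was 1 mCi/ml at a specific activity of 7 Ci/mmol. Accumulated radiolabel was measured in the presence of test compound to estimate disruption of the transmembrane proton gradient.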

[2] = system: wild-type E. coli (AB1157); assay: Checkerboard assay: minimum potentiation concentration; format: cell-based, Escherichia coli; conditions: potentiation of LVX and PIP, antibiotic not separated
[3] = system: outer membrane of E. coli strain deficient in AcrAB (HN1159); assay: Nitrocefin influx; format: cell-based, Escherichia coli
[4] = Murine liver microsome stability; format: in vitro ADME, mouse; conditions: % remaining after 60 min at 37 °C in the presence of NADPH; 25 µM compound
How it was run: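 Pooled mouse liver microsomes (0.5 mg/mL final) with test compound at 25 µM final, in 100 mM potassium phosphate pH 7.4 and 3 mM MgCl₂, with or without 2 mM NADPH (no-NADPH as control); 1 h at 37 °C; stopped with an equal volume of acetonitrile with 0.1% TFA. Value is the compound peak-area ratio of +NADPH to no-NADPH.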

[5] = system: AcrB (AcrAB-TolC in E. coli); assay: Cell-based assay of kinetic parameters; design: species or system Escherichia coli; conditions: manuscript in preparation
[6] = system: wild-type E. coli (AB1157); conditions: antibacterial activity of the EPI alone; cited from earlier work

Structure (SMILES) | inhibition of uptake and accumulation of 3H-TMG [1] | EPI potency / MPC4 in words [2] | also measured
COCCN1CCN(c2nc(SCCc3ccc(OC)c(OC)c3)c(C#N)c3c2COC(C)(C)C3)CC1 [Compound 21g] | none of the analogs significantly inhibited uptake and accumulation | – | –
C=CC(=O)Nc1ccc(CCSc2nc(N3CC(C)OC(C)C3)c3c(c2C#N)CC(C)(C)OC3)cc1 (stereo not drawn) [Compound 22i, 6-(4-acrylamidophenethylthio)-5-cyano-3,3-dimethyl-8-(2,6-dimethyl-4-morpholino)-3,4-dihydro-1H-pyrano[3,4-c]pyridine] | none of the analogs significantly inhibited uptake and accumulation | submicromolar | –
COc1cccc(CCSc2nc(N3CCOCC3)c3c(c2C#N)CC(C)(C)OC3)c1 [Compound 20f] | none of the analogs significantly inhibited uptake and accumulation | – | rate of nitrocefin influx [3]: none of the compounds increased the rate of nitrocefin influx
COCCN1CCN(c2nc(SCCc3ccc(OC)cc3)c(C#N)c3c2COC(C)(C)C3)CC1 [Compound 21f] | none of the analogs significantly inhibited uptake and accumulation | – | –
CC1(C)Cc2c(C#N)c(SCCC#N)nc(N3CCOCC3)c2CO1 [Compound 20a] | – | inactive | –
CC(=O)Nc1ccc(CCSc2nc(N3CC(C)OC(C)C3)c3c(c2C#N)CC(C)(C)OC3)cc1 (stereo not drawn) [Compound 22f, 6-(4-acetamidophenethylthio)-5-cyano-3,3-dimethyl-8-(2,6-dimethyl-4-morpholino)-3,4-dihydro-1H-pyrano[3,4-c]pyridine] | – | – | MLMS [4]: 0 ^* %; potency against AcrB relative to MBX2319 [5]: at least 20 fold
CC1(C)Cc2c(C#N)c(SCC(=O)c3ccccc3)nc(N3CCOCC3)c2CO1 [Compound 12c] | – | inactive | –
CC1CN(c2nc(SCCc3ccc(NC(=N)N)cc3)c(C#N)c3c2COC(C)(C)C3)CC(C)O1 (stereo not drawn) [Compound 22k, 6-(4-guanidinophenethylthio)-5-cyano-3,3-dimethyl-8-(2,6-dimethyl-4-morpholino)-3,4-dihydro-1H-pyrano[3,4-c]pyridine] | none of the analogs significantly inhibited uptake and accumulation | submicromolar | –
CC1(C)Cc2c(C#N)c(SCCc3ccccc3)nc(N3CCOCC3)c2CO1 [MBX2319, 3,3-dimethyl-5-cyano-8-morpholino-6-(phenethylthio)-3,4-dihydro-1H-pyrano[3,4-c]pyridine] | – | – | MIC [6]: ≥ 100 µM
CC1CN(c2nc(SCCc3ccc(NC(=O)C(F)(F)F)cc3)c(C#N)c3c2COC(C)(C)C3)CC(C)O1 (stereo not drawn) [Compound 22g, 6-[4-(2,2,2-trifluoroacetamido)phenethylthio]-5-cyano-8-(2,6-dimethylmorpholino)-3,3-dimethyl-3,4-dihydro-1H-pyrano[3,4-c]pyridine] | – | – | MLMS [4]: 0 ^* %
CC1(C)Cc2c(C#N)c(SCC(O)c3ccccc3)nc(N3CCOCC3)c2CO1 (stereo not drawn) [Compound 12d, 6-(2-hydroxy-2-phenylethylthio)-5-cyano-3,3-dimethyl-8-morpholino-3,4-dihydro-1H-pyrano[3,4-c]pyridine] | – | inactive | –
